Ba/F3 V617F tox = reduced viability of JAK2V617F-dependent Ba/F3 cells, primary screen, JAK2V617F inhibitor project, cell-based, Ba/F3 EpoR-JAK2V617F, luminescence | 220,000 compounds, 1.1% hits | AID 1446, 2008 | inhibition, % at 5.6 µM | ATP luminescence;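 active means inhibition above the campaign mean plus 3 SD over all tested compounds, cut at about 24% in these data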;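 further: cytokine-independent growth of Ba/F3 cells driven by EpoR plus mutant JAK2; 0% = DMSO-treated cells and 100% = JAK inhibitor I control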
BaF3 parental = parental Ba/F3 cell viability inhibition, counter-screen for JAK2V617F inhibitor project, murine pro-B, CellTiter-Glo luminescence. CellTiter-Glo ATP luminescence. AID 1486, 2009. 220,000 compounds, 1.1% hits. inhibition, % at 5.6 µM;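 active means inhibition above a per-campaign cutoff, the mean inhibition of all tested compounds plus 3 SD, cut at about 27% in these data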;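 further: 0% = DMSO wells and 100% = JAK Inhibitor I control wells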
APP transl inh = inhibitors of APP translation via 5'UTR reporter, primary screen, APP 5'UTR luciferase, SH-SY5Y cells. SH-SY5Y APP 5'UTR-luciferase reporter, luminescence. inhibition, % at 2 µM. 190,000 compounds, 0.82% hits. AID 1285, 2008;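 active means inhibition above a set limit, derived from the sample mean plus 3 SD, cut at about 45% in these data; inconclusive means one replicate passes the limit while the other fails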
MT stabilize HCS = microtubule stabilizers in HeLa cells, primary screen, imaging, high-content imaging. HeLa tubulin immunostaining HCS, 24 h; share of cells brighter than vehicle mean+2SD. % tubulin-high responders, % at 10 µM. 200,000 compounds, 0.83% hits. AID 2205, 2009;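 active means plate Z-score above 3 for both tubulin-high and condensed-nucleus cell shares, with cell loss under 80%, at 10 µM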;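 further: anti alpha tubulin signal scored within the nucleus-defined area of each cell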
bCat nuc transl = modulators of beta-catenin nuclear translocation, primary screen, imaging, HeLa cells, immunofluorescence, high-content | nuclear translocation activity, % at 5 µM | 190,000 compounds, 0.3% hits | AID 1665, 2009;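 active means nuclear translocation activity above 50% at 5 µM, with a well cell count of 50 or more; inconclusive means wells under 50 cells across six images, flagged as toxic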;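 further: per-cell ratio of nuclear to cytoplasmic median beta-catenin stain intensity; plate controls were DMSO negative control for no effect and GSK-3 inhibitor IX positive control for full effect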
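Test system: human HeLa cells, native beta-catenin. Compound dosing: 5 µM primary single dose, 0.1% DMSO, 0.02–20 µM confirmation series. Incubation: compound exposure 24 h at 37°C. Detection: beta-catenin immunostaining with DAPI counterstain, 20x imaging, 6 fields/well. Read-out basis: Nuclear/cytoplasmic beta-catenin signal ratio, % activation.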
IEC-6 cytotox = cytotoxicity in IEC-6 intestinal epithelial cells, primary screen, cytotoxicity control for KLF5 inhibitor project, cell-based, luminescence; IEC-6 cytotoxicity, luminescence viability; inhibition, % at 5 µM; 290,000 compounds, 0.78% hits; AID 1825, 2009; in the data active means inhibition above about 22%;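 further: 0% = plate median of test compound wells and 100% = cytotoxic reference compound wells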
* = called active by the depositor; ? = inconclusive; / = no result shown. Hits are enriched below; roughly 2.2% of the tested compounds scored in any of these assays.

SMILES	Ba/F3 V617F tox	BaF3 parental	APP transl inh	MT stabilize HCS	bCat nuc transl	IEC-6 cytotox
Cc1c(CC(=O)NCCCC(=O)O)c(=O)oc2cc3c(cc12)CCC(C)(C)O3	/	/	/	/	/	-1.4
CCOCCOC(=O)c1[nH]c2c(c1C)C(=O)CC(c1cccs1)C2 (stereo not given)	80.5*	79.5*	92.9*	13.0	63.4*	87.1*
O=C(OCCN1C(=O)c2cccc3c(N4CCOCC4)ccc(c23)C1=O)c1cc(Cl)cc(Cl)c1	2.4	6.1	88.5*	30.4*	/	-8.7
CCOC(=O)c1[nH]c(C)c(C(=O)OC(C)C(=O)Nc2ncc(Cl)cc2Cl)c1C (stereo not given)	-2.3	1.3	9.9	42.3*	-0.5	-1.4
COc1ccc(CN2CCNC(=O)C2CC(=O)N(C)CC2CCOCC2)cc1C (stereo not given)	/	/	/	/	/	5.8
Cc1c(CCOC(=O)CC23CC4CC(CC(C4)C2)C3)sc[n+]1Cc1ccccc1	29.2*	41.4*	-9.7	2.0	3.2	-0.1
COc1ccc(/C=N/NC(=O)c2cc3cc(OC)c(OC)cc3[nH]2)cc1	/	/	/	/	/	-9.0
Cc1sc2ncnc(N3CCCCC3)c2c1C	-0.5	2.5	/	1.5	-1.6	-2.3
O=Cc1s/c(=N\S(=O)(=O)c2ccccc2)n(CCCCl)c1Cl	22.1	0.0	94.7*	2.9	0.0	-2.4
CCN(CC)CCN1C(=O)C(=O)/C(=C(/O)c2ccc(S(=O)(=O)N3CCOCC3)cc2)C1c1ccccc1 (stereo not given)	/	/	/	/	/	3.6
Cn1c(SCC(=O)Nc2ccccc2)nc2ccccc2c1=O	/	/	/	/	/	5.7
COC(=O)c1ccc2c(c1)C(C)(C)C(/C=C/c1ccccc1O)=[N+]2C	2.8	14.2	-12.5	53.1*	1.4	-2.5
Cc1ccc(C)c(N2CCN(S(=O)(=O)c3csc(C(N)=O)c3)CC2)c1	/	/	/	/	/	5.6
Cc1csc(NC(=O)CCNS(=O)(=O)c2ccc3c(c2)c(=O)n(C)c(=O)n3C)n1	-1.8	94.4*	-14.4	3.4	0.9	-7.3
N=C1/C(=C\c2ccc(Br)o2)C(=O)N=C2SC(CC(=O)N3CCCCC3)=NN12	/	/	/	/	/	-6.3
Cn1c(SCC(=O)Nc2cc(Cl)cc(Cl)c2)nnc1-c1ccc2nonc2c1	0.9	2.7	/	/	0.3	-0.4
CN1/C(=C\C(=O)CSc2nncn2C)C(C)(C)c2ccccc21	36.9*	47.1*	16.8	2.4	1.9	1.8
CCN(CC)c1nc(C#N)cc(-c2ccc(OC)cc2)n1	-3.2	1.4	35.7	63.2*	-5.5	3.9
Cc1ccc(C(=O)N2CCOCC2)c(F)c1F	2.5	90.1*	28.5	2.1	0.0	-0.6
O=C(Nc1ccc(Cl)cc1)NC1CCCc2ccccc21 (stereo not given)	-2.8	1.5	-5.3	30.0*	/	5.0
Cc1ccc(-c2c[n+](Cc3ccc(Cl)cc3)c3n2CCC3)cc1	87.1*	73.3*	/	/	0.1	3.0
CCCC(=O)Nc1c(-c2cccc(OC)c2)c(=O)c2ccccc2n1C	/	/	/	/	/	7.5
COc1cccc(Cn2c(-c3nonc3N)nc3ccccc32)c1	85.8*	79.3*	91.9*	50.0*	/	8.6
Clc1ccc(-c2cn3nc4c(nc3n2)CCCC4)cc1	-2.2	2.5	-190.9	2.4	0.8	2.8
COc1ccc(/C=N/OC(=O)Nc2ccccc2OC)cc1	9.9	9.1	-91.9	18.9*	-0.7	34.8*
SMILES	Ba/F3 V617F tox	BaF3 parental	APP transl inh	MT stabilize HCS	bCat nuc transl	IEC-6 cytotox
S=C(Nc1ccccc1)Nc1ccc(Cl)cn1	2.4	4.2	-31.3	3.7	-3.4	11.3
O=C1CCC/C1=C\Nc1ccc(Cl)c([N+](=O)[O-])c1	1.0	58.4*	/	/	0.2	0.3
CN1CCN(C(=O)c2ccc(CNS(=O)(=O)c3cccc(Cl)c3)cc2)CC1	/	/	/	/	/	-5.7
CS(=O)(=O)N1CCC(C(=O)Nc2c(F)cccc2F)CC1	-0.2	70.3*	-6.8	1.1	4.9	-5.1
CCn1nc(C)c(CNC(=O)c2cc(COc3ccc(F)cc3Cl)on2)c1C	66.9*	63.9*	/	/	0.6	9.0
Cc1c(-c2ccc(Cl)cc2)oc(=O)c2c(N)n(-c3ccccc3)nc12	-5.2	-1.0	7.5	1.5	2.8	-5.3
COc1ccc(NCCC(O)c2ccc(Cl)cc2)cc1 (stereo not given)	/	/	/	/	/	6.5
O=C(O)c1ccccc1Nc1ccccc1C(=O)O	4.7	4.5	1.8	2.7	/	5.6
CCCCOc1ccccc1NC(=O)Cn1c(-c2nonc2N)nc2ccccc21	1.7	8.9	90.5*	27.4*	0.5	1.0
COc1cccc(/C=N/Nc2ccc(C(=O)O)cc2)c1O	1.4	3.5	80.1*	2.1	-0.7	-5.2
Clc1cc(Br)ccc1OCCOCCN1CCOCC1	-0.2	3.0	-10.6	4.1	111.5*	-0.6
CCOc1ccc(N2C(N)=NC(N)=NC2(C)C)cc1	94.2*	98.4*	5.5	3.3	1.5	-4.0
COc1cc2c(cc1OC)CN(C(=S)Nc1ccccc1Cl)CC2	2.8	6.3	0.3	1.8	-1.3	2.1
Cc1nn(C)c(C)c1CNC(=O)c1nn2c(c1Cl)NC(c1cccs1)CC2C(F)(F)F (stereo not given)	15.3	32.2*	3.0	2.4	-0.3	3.5
CCOC(=O)c1c(C)[nH]c(C(=O)OC(C)C(=O)Nc2ccccc2OC)c1C (stereo not given)	/	/	/	/	/	10.2
N#CC(c1ccc(Cl)cc1)c1cccc(Cl)n1 (stereo not given)	-2.7	48.1*	27.6	3.9	1.7	-2.6
Cc1ccn2c(CNCC3COCCO3)c(C(=O)N3CCCCCC3)nc2c1 (stereo not given)	/	/	/	/	/	0.8
COc1ccc(N(C(=O)CCl)C(C(=O)NCCc2ccccc2)c2cccs2)cc1 (stereo not given)	102.0*	29.9*	16.1	13.1	1.5	41.2*
Cc1ccc(C2=Nc3ccccc3SC(c3cccc([N+](=O)[O-])c3)C2)cc1 (stereo not given)	-3.8	0.5	/	/	-0.2	-3.0
C=CCSc1nc2ccccc2n1C(=O)/C=C/c1cc(OC)c(OC)c(OC)c1	2.3	0.9	57.6*	3.4	/	3.7
COCCn1c(C)cc(/C=C2/NC(=O)N(c3cccc(Cl)c3)C2=O)c1C	0.7	0.5	-56.6	7.5	-4.0	-0.6
Cc1n(Cc2ccccc2)c2cc([N+](=O)[O-])ccc2[n+]1Cc1ccccc1	/	/	/	/	/	-4.4

Bioassay records deposited in PubChem BioAssay by several laboratories.
